From ChEMBL document CHEMBL3608292, “Synthesis and biological evaluation of novel myrtucommulones and structural analogues that target mPGES-1 and 5-lipoxygenase” (Eur J Med Chem, 2015) come the findings set out here.

In one experiment the target is T1, Prostaglandin E synthase (Homo sapiens, UniProt O14684).
T1 sequence (O14684 whole entry): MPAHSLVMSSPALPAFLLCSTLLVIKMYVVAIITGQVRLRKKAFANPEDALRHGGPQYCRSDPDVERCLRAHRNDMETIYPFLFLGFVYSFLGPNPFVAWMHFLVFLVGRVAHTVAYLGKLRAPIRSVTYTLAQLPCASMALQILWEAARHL
Put plainly: Inhibition of mPGES-1 in microsomal membranes isolated from interleukin-1beta-stimulated human A549 cells using PGH2 as substrate assessed as PGE2 formation preincubated for 15 mins followed by substrate addition measured after 1 min by RP-HPLC analysis. Format: cell membranes. The method in brief:
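A549 cells kept 16 h in DMEM with 2% FCS, then 1 ng/ml IL-1β for 72 h. Cells homogenized and sonicated, microsomes obtained by centrifugation at 10,000 × g then 174,000 × g. Microsomes in 0.1 M potassium phosphate pH 7.4 with 2.5 mM glutathione, preincubated 15 min with compound or 0.3% DMSO. 20 µM PGH₂ (final) for 1 min at 4 °C. Stopped with FeCl₂/citric acid containing 11β-PGE₂, solid-phase extraction, RP-HPLC with UV at 195 nm.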

The target of experiment [1] is T2, Polyunsaturated fatty acid 5-lipoxygenase (Homo sapiens, UniProt P09917).
T2 sequence (P09917 whole entry): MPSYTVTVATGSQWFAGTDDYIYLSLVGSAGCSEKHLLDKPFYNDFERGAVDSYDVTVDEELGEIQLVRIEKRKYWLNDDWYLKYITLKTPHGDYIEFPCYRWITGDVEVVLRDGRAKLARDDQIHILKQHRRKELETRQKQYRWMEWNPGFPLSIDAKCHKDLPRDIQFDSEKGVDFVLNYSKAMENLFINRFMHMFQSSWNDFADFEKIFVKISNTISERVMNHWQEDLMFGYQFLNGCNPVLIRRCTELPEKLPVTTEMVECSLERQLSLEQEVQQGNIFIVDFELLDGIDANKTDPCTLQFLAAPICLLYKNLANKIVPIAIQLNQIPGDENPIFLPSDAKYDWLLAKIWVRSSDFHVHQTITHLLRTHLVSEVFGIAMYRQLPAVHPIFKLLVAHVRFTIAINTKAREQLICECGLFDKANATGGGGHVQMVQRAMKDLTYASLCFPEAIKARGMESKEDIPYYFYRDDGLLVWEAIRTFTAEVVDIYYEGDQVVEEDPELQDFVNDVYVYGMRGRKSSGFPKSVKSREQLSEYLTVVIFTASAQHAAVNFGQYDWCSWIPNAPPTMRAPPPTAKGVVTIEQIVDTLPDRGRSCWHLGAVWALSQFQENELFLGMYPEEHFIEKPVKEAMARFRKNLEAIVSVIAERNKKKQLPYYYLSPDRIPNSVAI
Put plainly: Inhibition of recombinant human 5-LO expressed in Escherichia coli BL21 using arachidonic acid as substrate assessed as formation of all-trans isomer of LTB4, 5-H(P)ETE preincubated for 5 to 10 mins followed by substrate addition measured after 10 mins by HPLC analysis.

In experiment [2] the target is T2, Polyunsaturated fatty acid 5-lipoxygenase. Put plainly: Inhibition of 5-LO in ionophore A23187-stimulated human PMNL using arachidonic acid as substrate assessed as formation of LTB4, 5(S),12(S)-DiHETE, 5-H(p)ETE preincubated for 15 mins followed by substrate and ionophore addition measured after 10 mins by HPLC analysis.
The next experiment concerns Jurkat. Put plainly: Cytotoxicity against human Jurkat cells assessed as induction of cell death after 48 hrs by MTT assay. Type of experiment: functional, cell-based. The method in brief: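 Jurkat T cells grown in RPMI 1640 with 10% heat-inactivated FCS, 10 mM HEPES, penicillin/streptomycin at 37 °C, 5% CO₂. Seeded at 2 × 10⁴ per well. Compounds or 0.3% DMSO vehicle added for 48 h. MTT then added until blue staining, cells lysed overnight in 10% SDS/20 mM HCl, absorbance read at 570 nm. Three to four independent experiments.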
For orientation: Tetrazolium dyes change colour on reduction, which living cells bring about.

The target of experiment [3] is T3, Polyunsaturated fatty acid 5-lipoxygenase (Homo sapiens) (UniProt P09917).
T3 sequence (whole entry): T2 sequence (P09917 whole entry)
Put plainly: Inhibition of recombinant human 5-LO expressed in Escherichia coli BL21 using arachidonic acid as substrate assessed as remaining activity at 10 uM preincubated for 5 to 10 mins followed by substrate addition measured after 10 mins by HPLC analysis relative to control. A digest of the protocol: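 5-LO expressed in E. coli BL21 from pT3-5-LO plasmid at 37 °C, then partially purified. Enzyme with compound held 5–10 min at 4 °C, prewarmed 30 s at 37 °C. Reaction started with 2 mM CaCl₂ plus 20 µM AA, stopped after 10 min at 37 °C with ice-cold methanol. All-trans LTB₄ isomers and 5-H(P)ETE quantified by HPLC. BWA4C used as control.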

As usually defined, the IC50 is the concentration needed to halve the response being measured. The EC50 is the concentration at which the effect is half-maximal. For `CCCCCC(=O)c1c(O)c([C@@H](CC(C)C)C2=C(O)C(C)(C)C(=O)C(C)(C)C2=O)c(O)c([C@H](C2=C(O)C(C)(C)C(=O)C(C)(C)C2=O)C(C)C)c1O` [MYRTUCOMMULONE H], the IC50 at Prostaglandin E synthase worked out at 300 nM; in experiment [1], 6600 nM; in experiment [2], 1300 nM. Also, in the experiment with Jurkat, the EC50 came out at 21900 nM.
For `CCCCCC(=O)c1c(O)c([C@H](C2=C(O)C(C)(C)C(=O)C(C)(C)C2=O)C(C)C)c(O)c([C@H](C2=C(O)C(C)(C)C(=O)C(C)(C)C2=O)C(C)C)c1O` [MYRTUCOMMULONE F] the same measures were 600 nM, 7500 nM, 3100 nM and 2300 nM.
On the same counts, the results for `CCCCCC(=O)c1c(O)cc(O)c2c1OC1=C(C(=O)C(C)(C)C(=O)C1(C)C)C2C(C)C` (stereo not given) are 6400 nM, 2500 nM, 1600 nM and 7400 nM.
On the same counts, the results for `CCCCCC(=O)c1c(O)c(C(CC(C)C)C2=C(O)CC(C)(C)CC2=O)c(O)c(C(CC(C)C)C2=C(O)CC(C)(C)CC2=O)c1O` (stereo not given) are 810 nM, 2900 nM, 7300 nM and 13100 nM.
Take `CC(C)CC(=O)c1c(O)c(C(C2=C(O)c3ccccc3C2=O)C(C)C)c(O)c(C(C2=C(O)c3ccccc3C2=O)C(C)C)c1O` (stereo not given): the IC50 in experiment [1] came out at 3100 nM; in experiment [2], 1300 nM. Besides, the EC50 with Jurkat was greater than 30000 nM.
For `CC(C)C(=O)c1c(O)c(C(C2=C(O)c3ccccc3C2=O)c2ccccc2)c(O)c(C(C2=C(O)c3ccccc3C2=O)c2ccccc2)c1O` (stereo not given), the IC50 on Prostaglandin E synthase was 810 nM; in experiment [1], 730 nM; in experiment [2] it was 1400 nM. Further, the EC50 in the experiment with Jurkat was greater than 30000 nM.
For the compound `CCCCCC(=O)c1c(O)c(C(CC(C)C)C2=C(O)C(C)(C)C(=O)C(C)(C)C2=O)c(O)c(C(CC(C)C)C2=C(O)C(C)(C)C(=O)C(C)(C)C2=O)c1O` (stereo not given), the IC50 at Prostaglandin E synthase is 240 nM; in experiment [1], 3500 nM; in experiment [2], 460 nM. Further, in the experiment with Jurkat, the EC50 came to 23500 nM.
For `CCCCCC(=O)c1c(O)c(C(C2=C(O)CC(C)(C)CC2=O)C(C)C)c(O)c(C(C2=C(O)CC(C)(C)CC2=O)C(C)C)c1O` (stereo not given), the IC50 on Prostaglandin E synthase is 570 nM; in experiment [1], greater than 10000 nM; in experiment [2], 2700 nM. The Activity in experiment [3] amounted to 68.7%. Moreover, in the experiment on Jurkat, the EC50 was 3700 nM.
Regarding `CC(C)CC(C1=C(O)C(C)(C)C(=O)C(C)(C)C1=O)c1c(O)c(C(=O)C(C)C)c(O)c(C(CC(C)C)C2=C(O)C(C)(C)C(=O)C(C)(C)C2=O)c1O` (stereo not given), the IC50 on Prostaglandin E synthase came out at 290 nM; in experiment [1], 4800 nM; in experiment [2], 970 nM. The concentration for a half-maximal effect (EC50) in the experiment on Jurkat turned out to be 12200 nM.
`CCCCCC(=O)c1c(O)c(C(C2=C(O)C(C)(C)C(=O)C(C)(C)C2=O)C(C)C)c(O)c2c1OC1=C(C(=O)C(C)(C)C(=O)C1(C)C)C2C(C)C` (stereo not given): the IC50 is 610 nM on Prostaglandin E synthase, greater than 10000 nM in experiment [1] and 1300 nM in experiment [2]. Besides, the Activity in experiment [3] came to 66.7%. The EC50 in the experiment with Jurkat was found to be 2500 nM.
For `CC(C)CC(=O)c1c(O)c(C(CC(C)C)C2=C(O)C(C)(C)C(=O)C(C)(C)C2=O)c(O)c(C(CC(C)C)C2=C(O)C(C)(C)C(=O)C(C)(C)C2=O)c1O` (stereo not given), the values for the IC50 (on Prostaglandin E synthase; in experiment [1]; in experiment [2]) were 220 nM, 2700 nM and 660 nM, respectively. In the experiment on Jurkat, the EC50 worked out at 19200 nM.
Consider `CC(C)C(=O)c1c(O)c([C@@H](C2=C(O)C(C)(C)C(=O)C(C)(C)C2=O)C(C)C)c(O)c2c1OC1=C(C(=O)C(C)(C)C(=O)C1(C)C)[C@@H]2C(C)C`, for which the IC50 was 490 nM on Prostaglandin E synthase, greater than 10000 nM in experiment [1] and 980 nM in experiment [2]. Moreover, the Activity in experiment [3] was 82.3%. In addition, the EC50 with Jurkat is 3400 nM.
Take `CCCCCC(=O)c1c(O)cc(O)c(C(C2=C(O)C(C)(C)C(=O)C(C)(C)C2=O)C(C)C)c1O` (stereo not given): the IC50 is 390 nM on Prostaglandin E synthase, greater than 10000 nM in experiment [1] and 1600 nM in experiment [2]. Besides, the Activity in experiment [3] worked out at 72.8%. Further, the EC50 in the experiment with Jurkat is greater than 30000 nM.
On to `CC(C)C(=O)c1c(O)c(C(C2=C(O)c3ccccc3C2=O)C(C)C)c(O)c(C(C2=C(O)c3ccccc3C2=O)C(C)C)c1O` (stereo not given), for which, in experiment [1], the IC50 is 20000 nM. For the same compound, in the experiment on Jurkat, the concentration giving a half-maximal response (EC50) was greater than 30000 nM.
Consider `CC(C)C(=O)c1c(O)cc(O)c2c1OC1=C(C(=O)C(C)(C)C(=O)C1(C)C)[C@@H]2C(C)C`, for which the IC50 is 7900 nM on Prostaglandin E synthase, 6200 nM in experiment [1] and 1600 nM in experiment [2]. In the experiment on Jurkat, the EC50 worked out at 8100 nM.
For `CCCCCC(=O)c1c(O)c(C(C2=C(O)c3ccccc3C2=O)c2ccccc2)c(O)c(C(C2=C(O)c3ccccc3C2=O)c2ccccc2)c1O` (stereo not given) the same measures were 430 nM, 460 nM, 690 nM and greater than 30000 nM.
`CC(C)C(C1=C(O)c2ccccc2C1=O)c1c(O)c(C(=O)c2ccccc2)c(O)c(C(C2=C(O)c3ccccc3C2=O)C(C)C)c1O` (stereo not given): the EC50 in the experiment on Jurkat is greater than 30000 nM.
Consider `CC(C)CC(=O)c1c(O)c(C(C2=C(O)c3ccccc3C2=O)c2ccccc2)c(O)c(C(C2=C(O)c3ccccc3C2=O)c2ccccc2)c1O` (stereo not given), for which the values for the IC50 (on Prostaglandin E synthase; in experiment [1]; in experiment [2]) were 650 nM, 1200 nM and 2100 nM, respectively. For the same compound, the EC50 in the experiment on Jurkat was greater than 30000 nM.
On the same counts, the results for `CC(C)C(=O)c1c(O)c(C(C2=C(O)CC(C)(C)CC2=O)C(C)C)c(O)c(C(C2=C(O)CC(C)(C)CC2=O)C(C)C)c1O` (stereo not given) are 2100 nM, 25000 nM, 13000 nM and 2000 nM.
Regarding `CC(C)CC(=O)c1c(O)cc(O)c(C(CC(C)C)C2=C(O)C(C)(C)C(=O)C(C)(C)C2=O)c1O` (stereo not given), the IC50 worked out at 640 nM on Prostaglandin E synthase, 4600 nM in experiment [1] and 1800 nM in experiment [2]. Further, the EC50 with Jurkat is greater than 30000 nM.
As to `CCCCCC(=O)c1c(O)c(C(C2=C(O)c3ccccc3C2=O)C(C)C)c(O)c(C(C2=C(O)c3ccccc3C2=O)C(C)C)c1O` (stereo not given), the values for the IC50 in experiment [1] and in experiment [2] were 1700 nM and 1500 nM, respectively. Besides, the EC50 with Jurkat was greater than 30000 nM.
Consider `CC(C)C(=O)c1c(O)cc(O)c(C(C2=C(O)C(C)(C)C(=O)C(C)(C)C2=O)C(C)C)c1O` (stereo not given), for which the 50% inhibitory concentration (IC50) at Prostaglandin E synthase is 820 nM; in experiment [1], greater than 10000 nM; in experiment [2], 8100 nM. The Activity in experiment [3] was determined as 82.5%. Moreover, the EC50 in the experiment with Jurkat was greater than 30000 nM.
On to `O=C1C(C(c2ccccc2)c2c(O)c(C(=O)c3ccccc3)c(O)c(C(C3=C(O)c4ccccc4C3=O)c3ccccc3)c2O)=C(O)c2ccccc21` (stereo not given), for which the IC50 on Prostaglandin E synthase stood at 480 nM; in experiment [1], 3000 nM; in experiment [2] it was 1800 nM. Moreover, the EC50 with Jurkat was greater than 30000 nM.
With `CC(=O)c1c(O)c(C(C2=C(O)CC(C)(C)CC2=O)C(C)C)c(O)c(C(C2=C(O)CC(C)(C)CC2=O)C(C)C)c1O` (stereo not given), the IC50 at Prostaglandin E synthase was 1100 nM; in experiment [1], greater than 10000 nM; in experiment [2] it was 8100 nM. Besides, the Activity in experiment [3] stood at 69.3%. The EC50 with Jurkat turned out to be 7500 nM.
